Target: T1, Interleukin-2 (Homo sapiens, UniProt P60568)
Assay: Concentration required to inhibit mouse interleukin-2 alpha receptor was determined by SPA assay
Conditions: not given
Method in brief: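 SPA: compounds as 3-fold serial dilutions in DMSO added to 10 nM tritiated propionic acid-labeled IL-2 in Superblock, then to biotinylated IL-2Rα on streptavidin scintillant beads (0.7 mg/mL). Scintillation from receptor-bound IL-2 counted; IC50 by nonlinear regression of counts vs concentration.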
Target sequence in this assay (P60568 whole entry): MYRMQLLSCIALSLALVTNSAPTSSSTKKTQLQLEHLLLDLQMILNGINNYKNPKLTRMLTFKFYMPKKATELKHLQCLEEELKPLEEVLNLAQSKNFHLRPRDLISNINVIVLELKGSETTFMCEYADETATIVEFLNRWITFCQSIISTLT

SMILES | IC50 [µM]
CC(C)C[C@@H](N=C(N)N)C(=O)NCC(=O)N1CCC(c2cc(-c3ccc(OCc4cccc(C(=O)O)c4)c(Cl)c3Cl)nn2C)CC1 | 0.4
Cc1ccccc1-c1cc(C2CCN(C(=O)CNC(=O)[C@H](N=C(N)N)C3CCCCC3)CC2)[nH]n1 | 50
N=C(N)N[C@@H](C(=O)NCC(=O)N1CCC(c2cccc(-c3ccc(Cl)cc3Cl)c2)CC1)C1CCCCC1 | 150
NC(N)=N[C@@H](C(=O)NCC(=O)N1CCC(c2cc(-c3ccccc3)n[nH]2)CC1)C1CCCCC1 | 120
Cn1nc(C2CCN(C(=O)CNC(=O)[C@H](N=C(N)N)C3CCCCC3)CC2)cc1-c1cccc(Cl)c1Cl | 50
NC(N)=N[C@@H](C(=O)NCC(=O)N1CCC(c2nc(-c3ccc(Cl)cc3Cl)no2)CC1)C1CCCCC1 | 500
CC(C)C[C@@H](N=C(N)N)C(=O)NCC(=O)N1CCC(c2cc(-c3cccc(Cl)c3Cl)nn2C)CC1 | 2
N=C(N)N[C@@H](C(=O)NCC(=O)N1CCC(c2cc(-c3ccc(O)cc3Cl)[nH]n2)CC1)C1CCCCC1 | 30
CC(C)C[C@@H](N=C(N)N)C(=O)NCC(=O)N1CCC(c2cc(-c3ccc(OCc4ccccc4)c(Cl)c3Cl)nn2C)CC1 | 35
COC(=O)c1ccc(COc2ccc(-c3cc(C4CCN(C(=O)CNC(=O)[C@@H](CC(C)C)N=C(N)N)CC4)n(C)n3)c(Cl)c2Cl)cc1 | 40
N=C(N)N[C@@H](C(=O)NCC(=O)N1CCC(c2cc(-c3ccc(Cl)cc3Cl)[nH]n2)CC1)C1CCCCC1 | 10
COc1ccc(-c2cc(C3CCN(C(=O)CNC(=O)[C@H](N=C(N)N)C4CCCCC4)CC3)[nH]n2)c(Cl)c1 | 50
NC(N)=N[C@@H](C(=O)NCC(=O)N1CCC(c2cc(-c3cccc(Cl)c3)n[nH]2)CC1)C1CCCCC1 | 130
COc1ccc(-c2cc(C3CCN(C(=O)CNC(=O)[C@@H](CC(C)C)N=C(N)N)CC3)n(C)n2)c(Cl)c1Cl | 3.5
Cc1cccc(-c2cc(C3CCN(C(=O)CNC(=O)[C@H](N=C(N)N)C4CCCCC4)CC3)[nH]n2)c1C | 130
NC(N)=N[C@@H](C(=O)NCC(=O)N1CCC(c2cc(-c3ccc(Cl)c(Cl)c3)n[nH]2)CC1)C1CCCCC1 | 110
CC1C(c2cccc(Cl)c2Cl)=NN=C1C1CCN(C(=O)CNC(=O)[C@H](N=C(N)N)C2CCCCC2)CC1 (some centres undefined) | 400
CC(C)C[C@@H](N=C(N)N)C(=O)NCC(=O)N1CCC(c2cc(-c3ccc(OCc4ccc(CC(=O)O)cc4)c(Cl)c3Cl)nn2C)CC1 | 0.6
Cn1nc(-c2cccc(Cl)c2Cl)cc1C1CCN(C(=O)CNC(=O)[C@H](N=C(N)N)C2CCCCC2)CC1 | 20
CC(C)C[C@@H](N=C(N)N)C(=O)NCC(=O)N1CCC(c2cc(-c3ccc(OCc4ccc(C(=O)O)cc4)c(Cl)c3Cl)nn2C)CC1 | 0.2
NC(N)=N[C@@H](C(=O)NCC(=O)N1CCC(c2cc(-c3ccccc3Cl)n[nH]2)CC1)C1CCCCC1 | 40
CC(C)C[C@@H](N=C(N)N)C(=O)NCC(=O)N1CCC(c2cc(-c3ccc(O)c(Cl)c3Cl)nn2C)CC1 | 8.1
Cc1cccc(-c2cc(C3CCN(C(=O)CNC(=O)[C@H](N=C(N)N)C4CCCCC4)CC3)[nH]n2)c1 | 150

Target: T1, Interleukin-2
Assay: Inhibition of mouse Interleukin-2 receptor alpha
Conditions: target entry is the homologue from another species
Target sequence in this assay (P60568 whole entry): as above

SMILES | IC50 [µM]
CNC(=O)C[C@H]1CCCN(C(=N)N)C1 | > 10000
COCC(=O)N[C@@H](Cc1ccc(C#Cc2ccccc2)cc1)C(=O)O | 2200
COC(=O)[C@H](Cc1ccc(C#Cc2ccccc2)cc1)NC(=O)C[C@H]1CCCN(C(=N)N)C1 | 7

Target: T1, Interleukin-2
Assay: Inhibition of mouse interleukin-2 alpha receptor by ELISA
Conditions: target entry is the homologue from another species
Method in brief: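 ELISA: 15 nM biotinylated IL-2Rα captured on streptavidin-coated wells; 3-fold serial compound dilutions with 5 nM IL-2 (2% DMSO final) in Superblock/0.01% Tween 20 incubated on receptor.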
Target sequence in this assay (P60568 whole entry): as above

SMILES | IC50 [µM]
COC(=O)[C@H](Cc1ccc(C#Cc2ccccc2)cc1)NC(=O)CNC(=O)[C@@H]1CCCN1C(=N)N | 720
CC[C@@H](C)[C@H](N=C(N)N)C(=O)NCC(=O)N[C@@H](Cc1ccc(C#Cc2ccccc2)cc1)C(=O)OC | 26
COC(=O)[C@H](Cc1ccc(C#Cc2ccccc2)cc1)NC(=O)CNC(=O)[C@@H](CCC(N)=O)N=C(N)N | 900
COC(=O)[C@H](Cc1ccc(C#Cc2ccccc2)cc1)NC(=O)CNC(=O)[C@H]1CCCN1C(=N)N | 1000
COC(=O)[C@H](Cc1ccc(C#Cc2ccccc2)cc1)NC(=O)CNC(=O)CNC(=N)N | > 2000
COC(=O)[C@H](Cc1ccc(C#Cc2ccccc2)cc1)NC(=O)CNC(=O)[C@@H](N=C(N)N)C(C)C | 80
COC(=O)[C@H](Cc1ccc(C#Cc2ccccc2)cc1)NC(=O)CNC(=O)[C@@H](CC1CCCCC1)N=C(N)N | 37
COC(=O)[C@H](Cc1ccc(C#Cc2ccccc2)cc1)NC(=O)CNC(=O)[C@@H](N=C(N)N)C(C)(C)C | 9
COC(=O)[C@H](Cc1ccc(C#Cc2ccccc2)cc1)NC(=O)CNC(=O)[C@@H](C)N=C(N)N | ~2000
COC(=O)[C@H](Cc1ccc(C#Cc2ccccc2)cc1)NC(=O)CNC(=O)[C@H](C)N=C(N)N | 280
COC(=O)[C@H](Cc1ccc(C#Cc2ccccc2)cc1)NC(=O)CNC(=O)[C@H](N=C(N)N)C1CCCCC1 | 20
COC(=O)[C@H](Cc1ccc(C#Cc2ccccc2)cc1)NC(=O)CNC(=O)[C@H](N=C(N)N)C(C)C | > 2000
COC(=O)[C@H](Cc1ccc(C#Cc2ccccc2)cc1)NC(=O)CNC(=O)CN(C)C(=N)N | 1200

Test system: not listed separately
Assay: Volume distribution (steady state) of compound was determined in mouse
Assay type: ADME, organism-based
Conditions: in vivo, read-out: Vss
Method in brief: (§1)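 Male CD-1 mice, 10 mg/kg IV bolus via lateral tail vein, 2.5 mg/mL in PEG 400; three mice per time point. Cardiac blood into sodium-EDTA at 0.5–8 h, plasma by LC-MS/MS against a plasma standard curve; parameters from mean concentration–time profiles.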

SMILES | Vd [L/kg]
CC(C)C[C@@H](NC(=N)N)C(=O)NCC(=O)N1CCC(c2cc(-c3ccc(OCc4ccc(C(=O)O)o4)c(Cl)c3Cl)nn2C)CC1 | 1.1

Target: T1, Interleukin-2
Assay: Effective concentration required against phosphorylation of Mammary gland factor/STAT5
Assay type: functional, Mus musculus
Conditions: not given
Method in brief: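 Mouse CTLL-2 T cells grown to about 1 × 10^6 cells/mL in RPMI/IL-2, starved of IL-2 overnight, then given 2-fold serial compound dilutions in medium with 0.1 ng/mL human IL-2 for 30 min at 37 °C. Phospho-STAT5 measured by western blot and densitometry, plotted against concentration; average of three experiments.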
Target sequence in this assay (P60568 whole entry): as above

SMILES | EC50 [µM]
CC(C)C[C@@H](N=C(N)N)C(=O)NCC(=O)N1CCC(c2cc(-c3cccc(Cl)c3Cl)nn2C)CC1 | ~25
COC(=O)[C@H](Cc1ccc(C#Cc2ccccc2)cc1)NC(=O)C[C@H]1CCCN(C(=N)N)C1 | 100

Test system: not listed separately
Assay: Plasma clearance in mouse
Assay type: ADME, organism-based
Conditions: read-out: Clp
Method in brief: as §1

SMILES | clearance [mL/min/kg]
CC(C)C[C@@H](NC(=N)N)C(=O)NCC(=O)N1CCC(c2cc(-c3ccc(OCc4ccc(C(=O)O)o4)c(Cl)c3Cl)nn2C)CC1 | 13.6

Target: T1, Interleukin-2
Assay: Dissociation constant for human Interleukin-2 by SPR assay
Conditions: not given
Target sequence in this assay (P60568 whole entry, looked up): as the sequence (P60568 whole entry) above

SMILES | KdSPA [mM]
COCC(=O)N[C@@H](Cc1ccc(C#Cc2ccccc2)cc1)C(=O)O | 1.5
